Measured values: ChEMBL document CHEMBL1141693, “Discovery of benzoylpiperazines as a novel class of potent and selective GlyT1 inhibitors” (Bioorg Med Chem Lett, 2008)
Converted amounts (≈) assume the structure as drawn. The source made the active and inactive calls. The rule behind the calls is not given here.

Key:
[1] = Fraction unbound in mouse plasma at 10 mg/kg, po; assay type: ADME, organism-based; set-up: dose 10 mg/kg, route oral
Cytochrome P450 2D6 = Cytochrome P450 2D6 (Homo sapiens, UniProt P10635); experiment: Inhibition of CYP2D6; assay type: ADME
Cytochrome P450 2D6, sequence (P10635 whole entry): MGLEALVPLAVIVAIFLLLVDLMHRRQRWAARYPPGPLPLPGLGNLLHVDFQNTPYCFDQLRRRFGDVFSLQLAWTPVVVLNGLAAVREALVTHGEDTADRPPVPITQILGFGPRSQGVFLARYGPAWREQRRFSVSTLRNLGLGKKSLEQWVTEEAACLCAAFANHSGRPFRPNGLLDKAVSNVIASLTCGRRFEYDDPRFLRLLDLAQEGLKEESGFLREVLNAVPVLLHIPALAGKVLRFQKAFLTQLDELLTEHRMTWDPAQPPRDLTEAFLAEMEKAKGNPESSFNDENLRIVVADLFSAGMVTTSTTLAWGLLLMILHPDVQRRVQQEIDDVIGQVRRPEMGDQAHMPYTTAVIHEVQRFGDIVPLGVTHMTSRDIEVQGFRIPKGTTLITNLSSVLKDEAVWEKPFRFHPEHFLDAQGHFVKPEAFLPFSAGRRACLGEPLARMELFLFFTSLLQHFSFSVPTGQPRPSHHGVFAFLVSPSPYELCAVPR

[2] = target: T1, Sodium- and chloride-dependent glycine transporter 1 (Homo sapiens, UniProt P48067); experiment: Inhibition of [3H]glycine uptake at human glycine transporter 1 expressed in CHO cells by scintillation counter; assay type: cell-based
T1 sequence (P48067 whole entry): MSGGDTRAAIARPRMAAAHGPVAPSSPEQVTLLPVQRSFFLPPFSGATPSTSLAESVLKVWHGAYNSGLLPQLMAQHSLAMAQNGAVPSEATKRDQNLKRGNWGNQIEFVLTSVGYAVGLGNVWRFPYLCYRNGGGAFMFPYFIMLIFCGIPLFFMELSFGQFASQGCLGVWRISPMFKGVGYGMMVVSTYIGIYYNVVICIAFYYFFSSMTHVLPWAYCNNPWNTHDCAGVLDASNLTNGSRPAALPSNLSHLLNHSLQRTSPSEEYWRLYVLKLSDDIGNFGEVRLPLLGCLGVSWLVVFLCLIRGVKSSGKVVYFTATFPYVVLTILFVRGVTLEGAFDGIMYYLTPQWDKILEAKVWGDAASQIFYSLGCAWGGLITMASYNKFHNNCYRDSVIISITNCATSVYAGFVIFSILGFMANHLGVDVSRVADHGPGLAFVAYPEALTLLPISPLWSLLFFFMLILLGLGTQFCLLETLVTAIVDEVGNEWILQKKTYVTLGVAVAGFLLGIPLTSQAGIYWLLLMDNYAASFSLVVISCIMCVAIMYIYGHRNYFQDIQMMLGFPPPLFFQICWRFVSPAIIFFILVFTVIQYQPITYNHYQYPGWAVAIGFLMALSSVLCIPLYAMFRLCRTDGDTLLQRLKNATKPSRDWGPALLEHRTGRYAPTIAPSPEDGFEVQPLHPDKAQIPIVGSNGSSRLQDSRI

[3] = Aqueous solubility in phosphate buffer at pH 6.5 by lyophilization solubility assay; assay type: physicochemical
Summary of the method: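 Aqueous solubility was measured at pH 6.5 in a lyophilization solubility assay.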

[4] = Membrane permeability by PAMPA; assay type: ADME; settings: read-out: permeability
Summary of the method: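 PAMPA artificial-membrane permeation, reported as the permeation constant Pe in 10^-6 cm/s.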

Liver microsomes [5] = experiment: Metabolic stability in human liver microsomes assessed as intrinsic clearance per […] of protein; assay type: ADME, Microsome
Summary of the method: (§1)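 Intrinsic clearance measured in liver microsomes from rat, mouse or human, expressed per mg microsomal protein.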

[6] = Metabolic stability in mouse liver microsomes assessed as intrinsic clearance per […] of protein; assay type: ADME, Microsome; summary of the method: as §1
[7] = target: T2, Sodium- and chloride-dependent glycine transporter 2 (Homo sapiens) (UniProt Q9Y345); experiment: Inhibition of [3H]glycine uptake at human glycine transporter 2 expressed in CHO cells at 30 uM by scintillation counter; assay type: cell-based
T2 sequence (whole entry): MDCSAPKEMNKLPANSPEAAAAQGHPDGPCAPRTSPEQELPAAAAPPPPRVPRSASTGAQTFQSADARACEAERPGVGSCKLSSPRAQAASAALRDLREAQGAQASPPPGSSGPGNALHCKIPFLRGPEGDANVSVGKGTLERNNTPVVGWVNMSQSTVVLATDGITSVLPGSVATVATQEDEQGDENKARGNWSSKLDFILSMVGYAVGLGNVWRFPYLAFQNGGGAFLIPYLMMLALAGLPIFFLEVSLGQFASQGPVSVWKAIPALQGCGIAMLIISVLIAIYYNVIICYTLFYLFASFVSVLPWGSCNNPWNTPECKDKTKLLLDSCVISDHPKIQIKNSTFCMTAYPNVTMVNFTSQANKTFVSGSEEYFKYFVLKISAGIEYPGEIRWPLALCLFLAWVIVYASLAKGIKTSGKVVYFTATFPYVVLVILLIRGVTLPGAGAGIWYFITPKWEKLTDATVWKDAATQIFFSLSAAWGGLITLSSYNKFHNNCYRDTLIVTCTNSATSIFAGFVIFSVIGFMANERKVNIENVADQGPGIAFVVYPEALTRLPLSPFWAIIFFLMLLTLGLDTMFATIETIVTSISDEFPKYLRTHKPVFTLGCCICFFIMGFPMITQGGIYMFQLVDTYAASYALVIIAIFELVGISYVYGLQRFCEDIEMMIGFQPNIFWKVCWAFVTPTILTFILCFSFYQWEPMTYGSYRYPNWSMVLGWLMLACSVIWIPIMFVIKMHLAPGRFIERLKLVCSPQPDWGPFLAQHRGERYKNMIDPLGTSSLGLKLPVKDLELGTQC

[8] = Clearance in mouse at 2 mg/kg, iv; assay type: ADME, organism-based; set-up: dose 2 mg/kg, route intravenous; settings: in vivo
[9] = Volume of distribution at steady state in mouse at 2 mg/kg, iv; assay type: ADME, organism-based; set-up: dose 2 mg/kg, route intravenous; settings: in vivo, read-out: Vdss
[10] = Oral bioavailability in mouse at 10 mg/kg; assay type: ADME, organism-based; settings: in vivo
[11] = Half life in mouse at 10 mg/kg, po; assay type: ADME, organism-based; set-up: dose 10 mg/kg, route oral; settings: in vivo
[12] = Cmax in mouse plasma at 10 mg/kg, po; assay type: ADME, organism-based; set-up: dose 10 mg/kg, route oral
[13] = Cmax in mouse brain at 10 mg/kg, po; assay type: ADME, organism-based; set-up: dose 10 mg/kg, route oral
[14] = Ratio of drug level in brain to plasma in mouse at 10 mg/kg, po; assay type: ADME, organism-based; set-up: dose 10 mg/kg, route oral; settings: read-out: BPR
Summary of the method: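 Mouse pharmacokinetics after a 10 mg/kg oral dose. Brain/plasma ratio taken from brain Cmax (ng/g) and plasma Cmax (ng/mL). Values are the average of two independent experiments.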

[15] = target: T3, Sodium- and chloride-dependent glycine transporter 2 (Homo sapiens, UniProt Q9Y345); experiment: Inhibition of [3H]glycine uptake at human glycine transporter 2 expressed in CHO cells by scintillation counter; assay type: cell-based
T3 sequence (Q9Y345 whole entry): T2 sequence (whole entry)
Summary of the method: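 [³H]-glycine uptake inhibition in cells transfected with human GlyT2 cDNA. EC50 is the average of at least two independent experiments.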

Homo sapiens = species on record: Homo sapiens; experiment: Selectivity ratio of IC50 for human glycine transporter 2 to IC50 for human glycine transporter 1
Summary of the method: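 [³H]-glycine uptake inhibition in cells transfected with human GlyT1 or human GlyT2 cDNA. Each EC50 is the average of at least two independent experiments. Selectivity is the ratio of GlyT2 EC50 to GlyT1 EC50.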

Liver microsomes [16] = experiment: Metabolic stability in rat liver microsomes assessed as intrinsic clearance per […] of protein; assay type: ADME, Microsome; summary of the method: as §1
[17] = Inhibition of phosphodiesterase at 10 uM
Summary of the method: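 CEREP selectivity panel of 80 targets: transmembrane and soluble receptors, enzymes, ion channels and monoamine transporters. Single test concentration of 10 µM; read-out is percent inhibition.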

MAO-A = target: T4, MAO-A (Homo sapiens, UniProt P21397); experiment: Inhibition of MAOA at 10 uM
T4 sequence (P21397 whole entry): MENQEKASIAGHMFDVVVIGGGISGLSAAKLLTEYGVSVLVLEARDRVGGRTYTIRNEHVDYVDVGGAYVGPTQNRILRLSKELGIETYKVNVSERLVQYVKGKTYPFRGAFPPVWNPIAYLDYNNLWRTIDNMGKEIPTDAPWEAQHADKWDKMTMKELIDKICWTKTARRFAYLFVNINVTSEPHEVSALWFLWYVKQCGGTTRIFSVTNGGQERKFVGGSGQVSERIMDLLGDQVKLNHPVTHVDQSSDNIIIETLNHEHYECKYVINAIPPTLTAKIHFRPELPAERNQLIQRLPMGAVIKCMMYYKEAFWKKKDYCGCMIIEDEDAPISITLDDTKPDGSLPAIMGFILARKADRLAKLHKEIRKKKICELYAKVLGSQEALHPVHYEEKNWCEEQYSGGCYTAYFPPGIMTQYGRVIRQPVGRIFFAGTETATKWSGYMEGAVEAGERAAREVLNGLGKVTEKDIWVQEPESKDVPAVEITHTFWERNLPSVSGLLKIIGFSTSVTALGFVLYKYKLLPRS
Summary of the method: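 CEREP selectivity screen across a panel of 80 targets (receptors, enzymes, ion channels, monoamine transporters). Percent inhibition was read at a single test concentration.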

[18] = target: T5, Catechol O-methyltransferase (Homo sapiens) (UniProt P21964); experiment: Inhibition of catechol-O-methyl transferase at 10 uM
T5 sequence (whole entry): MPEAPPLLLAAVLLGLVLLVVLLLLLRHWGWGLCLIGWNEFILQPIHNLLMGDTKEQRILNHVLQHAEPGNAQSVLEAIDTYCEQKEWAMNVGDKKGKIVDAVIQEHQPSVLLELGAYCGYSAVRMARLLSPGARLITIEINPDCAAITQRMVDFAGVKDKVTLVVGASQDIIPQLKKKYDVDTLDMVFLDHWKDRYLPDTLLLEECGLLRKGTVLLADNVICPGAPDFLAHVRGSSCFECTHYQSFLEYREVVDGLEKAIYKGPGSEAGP
Summary of the method: (§2)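 Run within an outsourced CEREP selectivity screen of 80 targets (transmembrane and soluble receptors, enzymes, ion channels, monoamine transporters). The compound was tested at a single concentration and the read-out was percent inhibition of each target.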

[19] = target: Acetylcholinesterase (Homo sapiens) (UniProt P22303); experiment: Inhibition of acetylcholinesterase at 10 uM; summary of the method: as §2
Acetylcholinesterase (Homo sapiens), sequence (P22303 whole entry): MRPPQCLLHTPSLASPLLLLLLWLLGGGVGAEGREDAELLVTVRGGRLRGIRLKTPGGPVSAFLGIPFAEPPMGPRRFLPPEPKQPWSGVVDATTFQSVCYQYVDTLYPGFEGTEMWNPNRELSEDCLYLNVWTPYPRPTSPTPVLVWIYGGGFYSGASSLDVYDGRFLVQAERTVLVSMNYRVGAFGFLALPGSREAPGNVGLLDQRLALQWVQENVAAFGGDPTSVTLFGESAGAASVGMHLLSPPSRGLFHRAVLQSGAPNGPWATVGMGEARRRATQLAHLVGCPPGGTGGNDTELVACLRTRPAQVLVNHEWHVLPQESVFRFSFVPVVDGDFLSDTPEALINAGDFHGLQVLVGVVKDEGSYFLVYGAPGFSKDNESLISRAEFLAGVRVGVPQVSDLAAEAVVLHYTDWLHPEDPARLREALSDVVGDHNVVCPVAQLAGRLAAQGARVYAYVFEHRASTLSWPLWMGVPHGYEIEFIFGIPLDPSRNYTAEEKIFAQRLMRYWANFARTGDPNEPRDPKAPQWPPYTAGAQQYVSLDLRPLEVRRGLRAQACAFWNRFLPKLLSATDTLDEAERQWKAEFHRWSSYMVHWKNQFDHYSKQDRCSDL

With `CS(=O)(=O)c1ccc(OCC2CC2)c(C(=O)N2CCN(c3ccc(C#N)cc3F)CC2)c1` the fraction unbound [1] was 0.12, the IC50 (Cytochrome P450 2D6) was > 29.1 µM and the EC50 [2] was 0.016 µM. It also gave a solubility [3] of 0.031 mg/mL (≈ 67.8 µM), a Papp [4] of 32 nm/s and a clearance (Liver microsomes [5]) of 4 µL/min/mg. The clearance [6] was 9 µL/min/mg, the Activity [7] was “inactive” and the clearance [8] was 0.57 L/h/kg. For the same compound, the Vd [9] was 2.8 L/kg, the bioavailability [10] was 100% and the half-life [11] was 5.8 h. The Cmax [12] was 3.88 µg/mL, the Cmax [13] was 373 ng/g and the Kp [14] was 0.1.
In the case of `CC(=O)c1ccc(N2CCN(C(=O)c3cc(S(C)(=O)=O)ccc3N3CCOCC3)CC2)c(F)c1`, the EC50 [2] is reported as 0.07 µM, the EC50 [15] is reported as > 30 µM and the Ratio EC50 (Homo sapiens) is reported as > 417. It also gave a solubility [3] of 0.03 mg/mL (≈ 61.3 µM), a Papp [4] of 31 nm/s and a clearance (Liver microsomes [16]) of 40 µL/min/mg. The clearance (Liver microsomes [5]) was 26 µL/min/mg, the inhibition [17] was < 20% and the inhibition at 10 µM (MAO-A) was < 20%. The inhibition [18] was < 20% and the inhibition [19] was < 20%.
